Only some compounds are listed: those with a hit (about 4.4% of all), similar ones and a draw of the others.
Tb MetRS inh: T. brucei MetRS inhibitors, primary screen, biochemical, luminescence; AID 624268, 2012; inhibition, % at 11.9 µM; purified T. brucei MetRS, ATP depletion, Kinase-Glo luminescence; 360,000 compounds, 0.4% hits;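 active = inhibition above a per-plate cutoff of the control wells' mean inhibition plus 3 SD, cut at about 5.5% in these data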
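Test system – parasite MetRS enzyme · Reagent – substrates ATP, L-methionine and bulk Escherichia coli tRNA · Doses – 11.9 µM compound single dose, 0.9% DMSO · Times – 15 min enzyme-compound preincubation, 2 h reaction, 10 min detection, 25 °C · Signal – Kinase-Glo luminescence, ATP depletion format · Controls – DMSO-only wells as low control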
AHR activator: AHR activators, primary screen, cell-based, luminescence, luciferase reporter, human; activation, % at 5 µM; 320,000 compounds, 2.5% hits; Aryl hydrocarbon receptor (Homo sapiens), P35869; AHR-responsive luciferase reporter cells; in the data active = activation above about 47%
Target sequence (P35869 whole entry, looked up): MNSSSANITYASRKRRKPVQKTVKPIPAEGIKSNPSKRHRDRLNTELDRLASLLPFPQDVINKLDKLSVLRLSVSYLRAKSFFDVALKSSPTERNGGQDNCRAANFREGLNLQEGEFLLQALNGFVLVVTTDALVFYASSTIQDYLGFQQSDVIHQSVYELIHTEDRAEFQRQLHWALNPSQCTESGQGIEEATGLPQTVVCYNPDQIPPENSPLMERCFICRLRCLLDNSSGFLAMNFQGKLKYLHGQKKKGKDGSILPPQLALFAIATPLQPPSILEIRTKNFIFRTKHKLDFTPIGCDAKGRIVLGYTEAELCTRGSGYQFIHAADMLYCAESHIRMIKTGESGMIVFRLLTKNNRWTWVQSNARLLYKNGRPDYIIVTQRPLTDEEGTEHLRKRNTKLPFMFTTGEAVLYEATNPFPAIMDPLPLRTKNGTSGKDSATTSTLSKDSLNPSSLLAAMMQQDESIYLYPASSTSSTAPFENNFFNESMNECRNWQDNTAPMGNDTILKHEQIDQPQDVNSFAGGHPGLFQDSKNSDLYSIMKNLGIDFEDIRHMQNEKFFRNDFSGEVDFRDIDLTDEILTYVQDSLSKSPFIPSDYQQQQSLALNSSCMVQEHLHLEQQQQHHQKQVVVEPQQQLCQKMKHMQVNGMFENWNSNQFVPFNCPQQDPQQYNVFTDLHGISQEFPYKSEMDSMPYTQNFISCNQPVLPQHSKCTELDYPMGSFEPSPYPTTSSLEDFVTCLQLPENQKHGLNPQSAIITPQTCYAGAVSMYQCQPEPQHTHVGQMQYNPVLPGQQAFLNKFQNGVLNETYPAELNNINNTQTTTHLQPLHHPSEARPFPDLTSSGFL
HTR2A ag: mouse Htr2a agonists via beta-arrestin recruitment, primary screen, cell-based, luminescence; 360,000 compounds, 0.66% hits; AID 624169, 2012; 5-hydroxytryptamine receptor 2A (Mus musculus), P35363; activation, % at 7.6 µM; CHO-K1 mHTR2A beta-arrestin complementation; percent of 30 µM serotonin response;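 active = activation above a run cutoff, the mean activation of all tested compounds plus 3 SD, cut at about 14% in these data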
bovine MsrA act: bovine MsrA enzyme activators, primary screen, biochemical, absorbance, HTS; Methionine sulfoxide reductase A (Bos taurus); purified bovine MsrA, absorbance read-out; activation, % at 10.6 µM; 360,000 compounds, 0.3% hits; AID 602163, 2012; in the data active = activation above about 7.5%
AI-2 QS modul: Vibrio harveyi AI-2 quorum sensing modulators, primary screen, JMH597 strain, luminescence/OD600 ratio; 300,000 compounds, 0.4% hits; AID 2094, 2009; activity change, % at 7.5 µM; Vibrio harveyi JMH597 AI-2 luminescence/OD600 ratio, 9 h; active compounds read low; strain lacks LuxN and CqsS sensors; 0 = neutral-control median; in the data active = activity change below about -75%, passing the limit was not always enough;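 note: luminescence divided by OD600 gain over 9 h not by final OD600 alone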
MsrA inh: bovine MsrA enzyme inhibitors, primary screen, biochemical, absorbance, HTS. Methionine sulfoxide reductase A (Bos taurus). purified bovine MsrA, absorbance read-out. inhibition, % at 15.5 µM. 360,000 compounds, 0.75% hits. AID 651718, 2012; in the data active = inhibition above about 4.5%
Numbers stand for hits; 0 = inactive; - = no result shown.

SMILES	Tb MetRS inh	AHR activator	HTR2A ag	bovine MsrA act	AI-2 QS modul	MsrA inh
O=C(NNC(=O)C12CC3CC(CC(C3)C1)C2)c1csc(N2CCOCC2)n1	0	0	0	0	0	0
C=CCOc1ccc(/C=N/Nc2ccccn2)cc1OC	0	55	0	0	0	0
COc1ccccc1-c1nc(C(N)=O)c2[nH]c(=O)n(-c3cccc(C)c3)c2n1	0	66	0	0	0	0
O=c1nc2sc3ccccc3n2c(=O)n1-c1ccc(Cl)cc1	0	52	0	0	0	0
COc1ccc(NC(=O)c2cccc(F)c2)cc1Cl	0	0	0	0	0	0
C#CCN(Cc1ccco1)C(=O)c1nnc2c3ccccc3n(S(=O)(=O)c3ccc(C)cc3)c2n1	-	-	-	-	-	0
O=C1c2ccccc2S(=O)(=O)N1CC1CC(c2ccc(Cl)cc2)=NO1 (centres undefined)	0	49	0	0	0	0
Clc1ccc(CN2CCN(c3ncc(Cc4ccccc4)cn3)CC2)c(Cl)c1	-	-	-	-	-	0
Cn1c(=O)c2ccccc2n2c(CCl)nnc12	0	0	0	0	0	0
CC1(C)Oc2ccc(C(=O)NC3CC3)cc2N(CC(=O)N2CCOCC2)C1=O	0	74	0	0	0	0
Cc1ccccc1-c1nc2cc(Cl)ccc2o1	0	75	0	0	0	0
COC(=O)C1=C(N)Oc2cc(C)n(CC3CCCO3)c(=O)c2C1c1ccc(Cl)c(Cl)c1 (centres undefined)	38.4	0	0	0	0	0
O=c1ccc2[n+]([O-])c3ccc(O)cc3oc-2c1	0	-	0	0	-417.8	0
O=C(Nc1ccc2c(c1)OCO2)c1cnn2cccnc12	0	108	0	0	0	0
CSc1nc(O)c(/C=C2\C=Nc3ccccc32)[nH]1	0	76	0	0	0	0
C=CCSc1nc(N)c(C(=O)Nc2ccccc2OC)cc1C(=O)Nc1ccccc1	0	75	0	0	0	0
CC(=O)C1=C(O)C(=O)N(c2ccc(Br)cc2)C1c1ccc(Br)cc1 (centres undefined)	0	49	0	0	0	0
Cc1ccc2c(c1)sc(=NC(=O)C1CC1)n2C	0	54	0	0	0	0
COc1cccc2cc(-c3cc(=O)oc4ccc(OCC(C)=O)cc34)oc12	0	0	0	0	0	9.5
CCN(Cc1cccs1)C(=O)CN1C(=O)NC(c2ccccc2)(c2ccccc2)C1=O	0	0	0	0	-	0
CC1CCCN(C(=O)c2ccc3ncsc3c2)C1 (centres undefined)	0	-	0	0	-	0
CCN(c1ccccc1)S(=O)(=O)c1ccc(Oc2ccc(-n3ccnc3)cc2)nc1	0	59	0	0	0	0
O=c1[nH]c(CSc2ncn[nH]2)nc2ccccc12	0	0	0	0	0	0
O=[N+]([O-])c1ccc(-c2cn(-c3ccccc3)c(=S)[nH]2)cc1	0	47	0	0	0	0
CN(C)c1ccc(C(CNC(=O)c2ccccc2F)c2c[nH]c3ccccc23)cc1 (centres undefined)	0	0	0	0	0	0
SMILES	Tb MetRS inh	AHR activator	HTR2A ag	bovine MsrA act	AI-2 QS modul	MsrA inh
Clc1ccc(/C=N/Nc2nnc(Cl)c3ccccc23)cc1	0	0	0	0	0	0
O=C(Nc1ccccc1C(=O)Nc1ccc(F)cc1)c1ccco1	0	172	0	0	0	0
Oc1[nH]c2ccccc2c1N=Nc1cccc(Cl)c1	0	0	0	0	0	0
CCCCCCCCN1C(=O)[C@@H](CC(=O)N2CCCCC2)C[C@@]2(C(=O)OC)C1=C[C@H](C(C)(C)C)O[C@@H]2C	-	-	-	-	-	0
COCCn1cc(-c2csc(N)n2)c2ccccc21	0	0	0	0	0	0
COc1ccccc1NC(=O)c1ccc(NC(=O)COC(=O)c2cncc(Br)c2)cc1	0	50	0	0	-	0
C[C@H]1CN([C@@H](C)CO)C(=O)CCCn2cc(nn2)CO[C@@H]1CN(C)S(=O)(=O)c1ccc(F)cc1	-	-	-	-	-	0
Cc1ccc(NC(=O)c2ccco2)c(NC(=O)c2ccc(Cl)cc2)c1	0	56	0	0	0	0
O=C1C(Nc2ccccc2)=C(NS(=O)(=O)c2ccccc2)C(=O)c2ccccc21	0	56.8	0	0	0	0
Cc1ccc(C(=O)N/C(=C\c2ccc(-c3ccccc3[N+](=O)[O-])o2)C(=O)NCCN(C)C)cc1	0	52	0	0	0	0
CCOC(=O)COn1c(=O)c(-c2cc3ccccc3o2)[n+]([O-])c2ccccc21	0	62	0	0	0	0
O=C(Nc1ccc(O)cc1)C1CCCN1S(=O)(=O)c1ccc(F)cc1 (centres undefined)	0	79	0	0	0	0
COc1ccc(/C=N/Nc2nnc(-c3ncc[nH]3)c3ccccc23)cc1	0	62	0	0	0	-
CCn1c(=O)c(C(=O)NC(C)C)c(O)c2ccccc21	0	76	0	0	0	0
COC(=O)[C@]12C[C@H](CC(=O)NCC3CCCCC3)C(=O)N(Cc3ccc4c(c3)OCO4)C1=C[C@H](C(C)(C)C)O[C@@H]2C	-	-	-	-	-	0
O=C(Nc1nc2ccc(F)cc2s1)C1=COCCO1	0	48.0	0	0	0	0
COc1cc(C(=O)Nc2cccc(-c3cn4cccnc4n3)c2)cc(OC)c1OC	0	0	0	0	0	0
C[C@H](CO)N1C[C@H](C)[C@H](CN(C)C(=O)Nc2cccc(F)c2)Oc2cc(Br)ccc2S1(=O)=O	-	-	-	-	-	0
CCOc1cccc(/C=N/NC(=O)c2cc(C3CC3)[nH]n2)c1O	0	53	0	0	0	0
C[C@@H]1CN([C@H](C)CO)C(=O)CCCn2cc(nn2)CO[C@H]1CN(C)C(=O)Oc1ccccc1	-	-	-	-	-	0
COc1ccccc1CNC(=O)C1CCCN1S(=O)(=O)c1ccc2c(c1)C(C)(C)C(=O)N2C (centres undefined)	0	-	0	0	-	0
CC1CCCN(c2nc(NCc3ccco3)nc(N)c2[N+](=O)[O-])C1 (centres undefined)	0	0	0	0	0	0
CCOc1ccc(N2C(=O)CC(NCCc3ccncc3)C2=O)cc1 (centres undefined)	0	0	0	0	0	0
O=C(Nc1nccs1)c1ccc2c(=O)n3c(nc2c1)CCCCC3	0	76	0	0	0	0
C[C@H](NC(=O)c1nc[nH]c1C(=O)NCC(=O)OCc1ccccc1)c1ccccc1	0	0	0	0	0	0
SMILES	Tb MetRS inh	AHR activator	HTR2A ag	bovine MsrA act	AI-2 QS modul	MsrA inh
O=C(Nc1cccc(NC(=O)c2nccc3ccccc23)c1)c1ccco1	0	102	0	0	-	0
Cc1cccc(N=C2NC(=O)/C(=C3/C(=O)N(C)c4ccccc43)S2)c1C	0	68	0	0	0	0
CC(C)[C@]1(c2ccc(Cl)cc2)ON(c2ccccc2C(F)(F)F)C1=O	-	0	-	-	-	-
COc1ccccc1NC(=O)c1ccc(NC(=O)COC(=O)C2CCCCC2)cc1	0	0	0	0	0	0
COCc1ccc(-c2c(-c3ccccc3OC)sc3cc4c(cc23)OCO4)cc1	0	51	0	0	-	0
Cc1nc(C(F)(F)F)ccc1C(=O)Nc1ccccc1N1CCOCC1	0	0	0	0	0	0
Cc1[nH]c2ccccc2c1CC(=O)Nc1ccc(N(C)c2cccnc2)c(-c2ccc(F)c(F)c2)c1	-	-	-	-	-	0
